In ChEMBL document CHEMBL3739299, “8-Hydroxyquinoline-based inhibitors of the Rce1 protease disrupt Ras membrane localization in human cells” (Bioorg Med Chem, 2016):
pIC50: −log10 of the molar value. Active and inactive are the calls of the source. The calls are words filed in the database; no cut-off is given here.

How the values were obtained:
[1] = molecular target: T1, CAAX prenyl protease 2 (Homo sapiens) (UniProt Q9Y256); assay: Inhibition of human Rce1-mediated CaaX protease activity using […] and […] as substrate assessed as residual activity at 10 uM measured every 30 to 60 seconds for 60 mins
T1 sequence (whole entry): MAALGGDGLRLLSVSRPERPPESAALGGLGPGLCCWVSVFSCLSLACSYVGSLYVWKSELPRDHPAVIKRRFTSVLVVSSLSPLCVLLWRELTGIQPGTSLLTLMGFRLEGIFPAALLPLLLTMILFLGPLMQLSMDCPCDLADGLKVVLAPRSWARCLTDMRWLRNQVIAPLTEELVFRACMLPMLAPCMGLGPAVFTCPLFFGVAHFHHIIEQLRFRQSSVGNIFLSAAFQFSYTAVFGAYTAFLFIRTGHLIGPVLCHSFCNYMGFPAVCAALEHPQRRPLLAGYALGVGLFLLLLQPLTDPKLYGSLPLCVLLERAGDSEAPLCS
In short: (§1)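 Membranes from yeast SM3614 (ste24 rce1 null) overexpressing human Rce1, 0.25 mg/mL final in 200 mM Tris pH 7.5, 200 mM NaCl, 1 mg/mL BSA. […] Reaction started with 20 μM ABZ-KSKTKC(farnesyl)QLIM. Fluorescence (ex 320/em 420) read every 30–60 s for 60 min at 30 °C. Initial velocities trypsin-normalised; activity given as % of DMSO control.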

[2] = Cytotoxicity against human HCT116 cells assessed as cell death at 25 uM after 20 hrs by celltiter blue assay (reference value: 0.4%); format: cell-based; conditions: hct-116, 20 h
In short: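 HCT-116 cells grown in DMEM with 10% FBS and 1% NEAA at 37 °C, 5% CO2, seeded 7 × 10^3 per well, exposed 20 h to 25 μM compound (0.4% DMSO vehicle; untreated control). CellTiter-Blue added for 4 h, fluorescence read at 560/590 nm. Values relative to untreated cells, mean of three independent experiments with SEM.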

[3] = molecular target: T2, CAAX prenyl protease 2 (Homo sapiens, UniProt Q9Y256); assay: Inhibition of human Rce1-mediated CaaX protease activity using ABZ-KSKTKC(farnesyl)QIIM and ABZ-KSKTKC(farnesyl)VIQI as substrate assessed as residual activity measured every 30 to 60 seconds for 60 mins; in short: as §1
T2 sequence (Q9Y256 whole entry): T1 sequence (whole entry)

[4] = molecular target: T3, CAAX prenyl protease 1 homolog (Homo sapiens) (UniProt O75844); assay: Inhibition of human FACE1-mediated CaaX protease activity at 10 uM measured every 30 to 60 seconds for 60 mins
T3 sequence (whole entry): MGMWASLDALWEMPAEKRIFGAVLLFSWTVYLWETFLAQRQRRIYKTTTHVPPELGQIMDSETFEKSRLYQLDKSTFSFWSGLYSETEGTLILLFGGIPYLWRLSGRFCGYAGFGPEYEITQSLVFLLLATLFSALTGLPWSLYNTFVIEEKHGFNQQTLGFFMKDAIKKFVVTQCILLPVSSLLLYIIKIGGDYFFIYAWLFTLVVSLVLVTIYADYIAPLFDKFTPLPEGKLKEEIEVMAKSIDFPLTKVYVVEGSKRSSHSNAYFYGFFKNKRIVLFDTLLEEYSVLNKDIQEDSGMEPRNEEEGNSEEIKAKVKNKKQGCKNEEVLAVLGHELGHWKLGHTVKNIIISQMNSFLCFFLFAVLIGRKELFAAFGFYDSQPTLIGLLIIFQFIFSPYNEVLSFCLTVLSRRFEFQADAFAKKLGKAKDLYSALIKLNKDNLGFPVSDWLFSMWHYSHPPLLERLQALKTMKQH
In short: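 Human Ste24 overexpressed in yeast strain SM3614 (ste24 rce1 null); membranes 0.25 mg/mL final in 200 mM Tris pH 7.5, 200 mM NaCl, 1 mg/mL BSA. Pretreated 15 min at 30 °C with 10 μM compound in duplicate, then 20 μM ABZ-KSKTKC(farnesyl)VIQL substrate added. Fluorescence (ex 320/em 420) read every 30–60 s for 60 min at 30 °C. Initial velocities normalised via trypsin-digest maximum fluorescence and expressed as % of DMSO control. SD shown.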

[5] = test system: Protein farnesyltransferase (Rattus norvegicus); assay: Inhibition of protein farnesyltransferase (rat) at 50 uM measured every 40 seconds for 60 mins

Structure (SMILES) | Activity [1] | pIC50 [3] | inhibition [4] | inhibition [5] | Cell death [2]
C[C@@H](N[C@H](c1ccccc1)c1c(O)ccc2ccccc12)c1ccccc1 | 63% |  |  |  | 
CCOC(=O)c1ccc(NC(c2ccccc2)c2ccc3cccnc3c2O)cc1 (stereo not given) | 52% |  |  |  | < 10%
O=C(O)c1ccc(NC(c2ccc3ccccc3c2O)c2c(F)cc(Br)cc2F)cc1 (stereo not given) | 21% | 5.42 | inactive |  | < 10%
O=C(NC(c1ccccc1)c1ccc2cccnc2c1O)c1ccccc1 (stereo not given) | 81% |  |  |  | < 10%
Oc1c(C(Nc2ccccc2)c2ccccc2)ccc2ccccc12 (stereo not given) | 17% | 5.31 | inactive |  | < 10%
O=C(O)c1ccc(NC(c2ccc3cccnc3c2O)c2c(F)cc(Br)cc2F)cc1 (stereo not given) | 64% |  |  |  | < 10%
O=C(OCc1ccccc1)c1ccc2ccc(C(Nc3ccccc3)c3ccccc3)c(O)c2n1 (stereo not given) | 75% |  |  |  | 
Oc1c(C(Nc2ccccc2)c2c(F)cc(Br)cc2F)ccc2ccccc12 (stereo not given) | 45% | 5.03 | inactive |  | 40%
CCOC(=O)c1ccc(NC(c2ccc3cccnc3c2O)C2CCCC2)cc1 (stereo not given) | 82% |  |  |  | < 10%
Oc1ccc2ccc(O)c(C(Nc3ccccc3)c3ccccc3)c2c1 (stereo not given) | 51% |  |  |  | < 10%
O=C(O)c1ccc2ccc(C(Nc3ccccc3)c3ccccc3)c(O)c2n1 (stereo not given) | 77% |  |  |  | 
CCOC(=O)c1ccc(NC(c2ccc(Cl)cc2)c2ccc3cccnc3c2O)cc1 (stereo not given) | 71% |  |  |  | < 10%
CC(C)(C)c1ccc(NC(c2ccccc2)c2ccc3ccccc3c2O)cc1 (stereo not given) | 38% | 5.30 | inactive |  | < 10%
N#Cc1ccc(C(Nc2ccc(C(=O)O)cc2)c2ccc3cccnc3c2O)cc1 (stereo not given) | 76% | 4.80 | inactive |  | 
Oc1c(C(/N=C/c2ccccc2)c2ccccc2)ccc2cccnc12 (stereo not given) | 73% |  |  |  | < 10%
CCCCCCCCOc1ccc(C(Nc2ccccc2)c2ccc3cccnc3c2O)cc1 (stereo not given) | 89% |  |  |  | 
COC(=O)c1ccc(NC(c2ccccc2)c2ccc3cccnc3c2OC)cc1 (stereo not given) | 65% |  |  |  | < 10%
N#Cc1ccc(NC(c2ccccc2)c2ccc3cccnc3c2O)cc1 (stereo not given) | 56% |  |  |  | < 10%
Oc1c(C(Nc2ccccc2)c2ccccc2)cc(Br)c2cccnc12 (stereo not given) | 73% |  |  |  | 

Structure (SMILES) | Activity [1] | pIC50 [3] | inhibition [4] | inhibition [5] | Cell death [2]
CCOC(=O)c1ccc(NC(c2ccc(F)cc2)c2ccc3cccnc3c2O)cc1 (stereo not given) | 63% |  |  |  | < 10%
O=C(O)c1ccc(NC(c2ccccn2)c2ccc3cccnc3c2O)cc1 (stereo not given) | 90% | 4.42 | inactive |  | 
Oc1c(C(Nc2ccccc2)c2c(F)cc(Br)cc2F)ccc2cccnc12 (stereo not given) | 76% |  |  |  | < 10%
O=[N+]([O-])c1ccc(C(Nc2ccccc2)c2ccc3cccnc3c2O)cc1 (stereo not given) | 85% | 4.96 | inactive |  | 
CCOC(=O)c1ccc(NC(c2ccc(C(F)(F)F)cc2)c2ccc3cccnc3c2O)cc1 (stereo not given) | 89% |  |  |  | < 10%
c1ccc(NC(c2ccccc2)c2ccc3cccnc3c2)cc1 (stereo not given) | 82% |  |  |  | 
Oc1ccc2ccccc2c1C(Nc1ccccc1)c1ccccc1 (stereo not given) | 59% |  |  |  | < 10%
Oc1c(C(Nc2ccccc2)c2ccccc2)cc(Br)c2ccccc12 (stereo not given) | 27% | 5.27 | inactive |  | < 10%
Cc1ccc(NC(c2ccccc2)c2ccc3cccnc3c2O)cc1 (stereo not given) | 54% | 5.06 | inactive |  | 
Oc1c(C(Nc2ccccc2)c2ccccc2)cc(Cl)c2cccnc12 (stereo not given) | 68% |  |  |  | 
Oc1c(C(Nc2ccccc2)C2CCCCC2)ccc2cccnc12 (stereo not given) | 59% |  |  |  | < 10%
Oc1c(C(Nc2nc3ccccc3s2)c2ccccc2)ccc2cccnc12 (stereo not given) | 83% |  |  |  | < 10%
Oc1c(CNc2ccccc2)ccc2cccnc12 | 82% |  |  |  | < 10%
O=C(O)c1cccc(NC(c2ccccc2)c2ccc3ccccc3c2O)c1 (stereo not given) | 23% | 5.28 | inactive | inactive | < 10%
O=C(O)c1ccc(NC(c2ccc3cccnc3c2O)C2CCCCC2)cc1 (stereo not given) | 34% | 5.01 | inactive |  | < 10%
Oc1c(C(Nc2ccccc2)c2ccccc2)ccc2cc3ccccc3nc12 (stereo not given) | 51% |  |  |  | 
N#Cc1ccc2ccc(C(Nc3ccccc3)c3ccccc3)c(O)c2n1 (stereo not given) | 83% |  |  |  | 
Cc1ccc2ccc(C(Nc3ccccc3)c3ccccc3)c(O)c2n1 (stereo not given) | 83% |  |  |  | 
O=C(O)c1ccc(NC(c2cccnc2)c2ccc3cccnc3c2O)cc1 (stereo not given) | 70% | 4.85 | inactive |  | 

Further lines, with some results ahead:

Activity [1] | pIC50 [3] | inhibition [4] | inhibition [5] | Structure (SMILES) | Cell death [2]
83% |  |  |  | CCOC(=O)c1ccc(NC(c2ccc(Br)cc2)c2ccc(Br)cc2)cc1 | 
79% |  |  |  | CCOC(=O)c1ccc(NC(c2ccccc2)c2ccc(Br)cc2)cc1 (stereo not given) | 
72% |  |  |  | O=C(O)c1cccc(NC(=O)c2ccc(NC(c3ccccc3)c3ccccc3)cc2)c1 | 
78% |  |  |  | O=C(Nc1ccccc1)c1ccc(NC(c2ccccc2)c2ccc(Br)cc2)cc1 (stereo not given) | 
32% | 5.15 | inactive |  | Cc1ccc(C(Nc2ccc(C(=O)O)cc2)c2ccc3cccnc3c2O)cc1 (stereo not given) | 
80% |  |  |  | O=C(Nc1ccccc1)c1ccc(NC(c2ccc(Br)cc2)c2ccc(Br)cc2)cc1 | 
19% | 5.38 | inactive |  | O=C(O)c1ccc(NC(c2ccccc2)c2ccc3ccccc3c2O)cc1 (stereo not given) | < 10%
86% |  |  |  | O=C(O)c1ccc(NC(c2ccccc2)c2ccc(Br)cc2)cc1 (stereo not given) | 
23% | 5.41 | inactive |  | O=C(O)c1ccc(NC(c2ccc(Br)cc2)c2ccc3ccccc3c2O)cc1 (stereo not given) | < 10%
77% |  |  |  | c1ccc(NC(c2ccccc2)c2ccc3ccccc3c2)cc1 (stereo not given) | 
90% |  |  |  | O=C(O)c1ccc(NC(c2ccccc2)c2ccccc2)cc1 | 
82% |  |  |  | CCOC(=O)c1ccc(NC(c2ccccc2)c2ccccc2)cc1 | < 10%
78% |  |  |  | O=C(Nc1ccccc1)c1ccc(NC(c2ccccc2)c2ccccc2)cc1 | 
32% | 5.09 | inactive |  | O=C(O)c1ccc(NC(c2ccc(F)cc2)c2ccc3cccnc3c2O)cc1 (stereo not given) | < 10%
83% |  |  |  | O=C(O)c1ccc(NC(c2ccc(Br)cc2)c2ccc(Br)cc2)cc1 | 
25% | 5.16 | inactive |  | O=C(O)c1ccc(NC(c2ccccc2)c2ccc3cccnc3c2O)cc1 (stereo not given) | < 10%
89% |  |  |  | O=C(Nc1ccc2ccccc2c1)c1ccc(NC(c2ccccc2)c2ccccc2)cc1 | 
64% |  |  |  | O=[N+]([O-])c1ccc(NC(c2ccc(Br)cc2)c2ccc3cccnc3c2O)cc1 (stereo not given) | < 10%
